According to PubChem BioAssay AID624268 (The Scripps Research Institute Molecular Screening Center, 2012):
Hit rate of the full screen: of about 360,000 compounds, about 1,500 (0.42%) were called active.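 Rule for the calls: active = inhibition above a per-plate cutoff of the control wells' mean inhibition plus 3 SD (cut at about 5.5% in these data); inactive = the rest.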 For the sample, actives were picked, then their nearest neighbours and some compounds at random.

system: methionyl-tRNA synthetase (Trypanosoma brucei brucei); test: inhibition of trypanosome methionyl-tRNA synthetase – biochemical, luminescence, primary screen (AID 624268);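 note: 0% = DMSO wells median and 100% = median of wells with control inhibitor compound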; settings: purified T. brucei MetRS, ATP depletion, Kinase-Glo luminescence; at 11.9 µM; hits give high values
Outline: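 Material – parasite MetRS enzyme · Medium – HEPES-MgCl2-KCl buffer plus DTT, spermine, BSA, pyrophosphatase · Reagent – ATP, methionine and E. coli bulk tRNA substrates · Times – 15 min enzyme-compound preincubation, 2 h reaction, 10 min detection, 25 °C · Measured by – luminescence of leftover ATP · Evaluation – percent inhibition relative to median high and low control wells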

| Compound | inhibition |
| --- | --- |
| CCC(C(=O)Nc1ccc(C(C)C)cc1)c1ccccc1 (stereo unspecified) | 0.33% (inactive) |
| CCNC(=O)CC1C(=O)N(c2ccc(OC)cc2)C(=O)N1CCOC (stereo unspecified) | -0.58% (inactive) |
| COC(=O)[C@@]12C[C@@H](CC(=O)N3CCC(c4ccccc4)CC3)C(=O)N(Cc3ccccc3)C1=CCC(C)(C)C2 | -0.7% (inactive) |
| CCCn1nc(C(=O)NNC(=O)CSCC(=O)Nc2cc(C)on2)c2ccccc2c1=O | -0.27% (inactive) |
| NC(=O)c1ccc(-c2csnn2)cc1 | -0.49% (inactive) |
| Cc1csc(=O)n1CCC(=O)OCC(=O)NNC(=O)c1ccc(Br)cc1 | -0.33% (inactive) |
| Cc1ccc(S(=O)(=O)N2CCN(C(=O)c3ccc(-n4cncn4)c([N+](=O)[O-])c3)CC2)cc1 | 1.45% (inactive) |
| O=c1cc(CN2CCCCCCC2)c2c(ccc3ccccc32)o1 | 0.63% (inactive) |
| Cc1cccc(C)c1-n1nnnc1C(CCc1ccccc1)N1CCN(C/C=C/c2ccccc2)CC1 (stereo unspecified) | -1% (inactive) |
| O=C(NCc1ccccc1)c1cccc(NC(=O)C2CCCCC2)c1 | -0.28% (inactive) |
| Cc1ccc2[nH]c(=O)c(CN3CCCCC3)c(-c3ccccc3)c2c1 | 2.15% (inactive) |
| CCN1CCN(c2ccc([N+](=O)[O-])cc2C(=O)c2ccc(Cl)cc2)CC1 | -0.26% (inactive) |
| CC(C)CNC(=O)C1CCCN(S(=O)(=O)c2ccc(-n3cnnn3)cc2)C1 (stereo unspecified) | -0.29% (inactive) |
| COc1cc(C2C(C#N)=C(C)NC3=C2C(=O)CC(C)(C)C3)ccc1O (stereo unspecified) | -1.19% (inactive) |
| Cn1nc(-c2ccc(Cl)cc2)c2cc(C(=O)NCc3ccco3)sc21 | 2.08% (inactive) |
| CCc1nc(C)cn1S(=O)(=O)c1cc([N+](=O)[O-])ccc1Cl | -0.04% (inactive) |
| CSCC[C@H](NC(=O)NCc1cccs1)C(=O)O | 2.05% (inactive) |
| O=C(CSCc1ccc([N+](=O)[O-])cc1)NCCSCc1ccccc1 | -0.21% (inactive) |
| O=C(CC(=O)Nc1ccc(Cl)c(Cl)c1)N/N=C/c1ccc(O)cc1 | 10.6% (active) |
| OCC1(CCc2ccccc2)CCN(Cc2ccc3nsnc3c2)CC1 | 0.28% (inactive) |
| COc1ccc(CCOC(=O)CNC(=O)c2ccc(Cl)cc2Cl)cc1 | 0.12% (inactive) |
| O=[N+]([O-])c1ccc(N2CCN(c3ccc(O)cc3)CC2)c(Cl)c1 | 7.21% (active) |
| CC/C(O)=C1\C(=O)CC(C)(C)CC1=NCCc1nc2ccccc2[nH]1 | 0.39% (inactive) |

| Compound | inhibition |
| --- | --- |
| Cc1cc(C)cc(NC(=O)N(C)Cc2ccccc2)c1 | 6.26% (active) |
| O=C(NCCc1ccc(C(F)(F)F)cc1)c1ccc2c(c1)OCO2 | -0.15% (inactive) |
| NC(=S)NN=Cc1ccc(OC(=O)COc2cc(Cl)c(Cl)cc2Cl)cn1 | 0.02% (inactive) |
| NS(=O)(=O)c1ccc(CCNC(=O)Nc2ccc(Cl)cc2)cc1 | 26.5% (active) |
| COc1ccc(NC2CCCN(C(=O)c3ccncc3)C2)cc1 (stereo unspecified) | -0.58% (inactive) |
| OC(c1ccc(Cl)cc1)c1ncc(-c2ccc(Cl)cc2)[nH]1 (stereo unspecified) | 2.49% (inactive) |
| CCCCN1C[C@H](c2ccc(Br)cc2)[C@@H](CC(=O)Nc2ccc(Br)cc2)C1=O | 38.6% (active) |
| COc1ccccc1OCC(=O)Nc1c2c(nn1-c1ccc(F)cc1)CS(=O)(=O)C2 | 0.18% (inactive) |
| CCOc1ncccc1C(=O)N(C)CC(=O)Nc1ccc(F)cc1 | -0.63% (inactive) |
| O=C(Nc1ccc(N2CCOCC2)cc1)c1cccc2c(-c3ccc(F)c(F)c3)coc12 | -0.14% (inactive) |
| S=c1[nH]nc(CSCc2ccc(Cl)cc2Cl)n1-c1ccccc1 | 6.2% (active) |
| O=c1c(-c2ccc(Cl)cc2)[n+]([O-])c2ccccc2n1OCc1nc2ccccc2[nH]1 | -0.49% (inactive) |
| CSc1ncccc1C(=O)NCC(c1ccco1)N1CCCCC1 (stereo unspecified) | 0.26% (inactive) |
| CC1CN(S(=O)(=O)c2cccc(C(F)(F)F)c2)CN1C(=O)N1CCOCC1 (stereo unspecified) | -0.97% (inactive) |
| Clc1ccc(-c2cc(C3CCNCC3)[nH]n2)c(Cl)c1 | 39.1% (active) |
| CC(=O)c1ccc(NC(=O)c2ccc(-n3cncn3)c([N+](=O)[O-])c2)cc1 | 36.6% (active) |
| CCn1c(SCC(=O)N(C)C2CCS(=O)(=O)C2)nnc1-c1cccs1 (stereo unspecified) | -0.25% (inactive) |
| C[C@H](O)[C@@H]1C(=O)N2CCc3c([nH]c4ccccc34)[C@@H]2C[C@@H]1N(C)C(=O)Nc1ccc(F)cc1 | 1.97% (inactive) |
| CCN(CC)C(=O)C(=O)c1cn(CC(=O)NCc2ccc3c(c2)OCO3)c2ccccc12 | 60.8% (active) |
| C[C@@H]1CN([C@H](C)CO)C(=O)CCCn2cc(nn2)CO[C@H]1CN(C)S(C)(=O)=O | -1.67% (inactive) |
| O=S(=O)(c1ccc(Cl)cc1)c1nc(-c2ccccc2F)oc1NCCN1CCOCC1 | -0.33% (inactive) |
| Cc1c(O)c(C)c2c(c1O)C(=O)C[C@@H](c1ccccc1)O2 | 1.18% (inactive) |
| CCCCn1c(-c2cccc(C)c2)nc2cc3[nH]c(=O)c(C(C)C)nc3cc21 | -0.06% (inactive) |
